# According to publication PMC2674521 (Journal of pharmaceutical sciences, 2009):
# Where “and” joins values, the source holds several entries; their conditions need not be identical. Equal entries are not always repeated. Where two headings read alike, the source gives them in different places.
# Tests used:
# HSA = settings: cited from earlier work
# [1] = target: T1, human serum albumin (HSA) (Homo sapiens, UniProt P02768); assay type: in vitro ADME; settings: for increase in free radiopharmaceutical level: 8:1 warfarin:HSA mole ratio vs drug-free; for Unbound [^64Cu]Cu-PTSM: HSA; for % Free [^64Cu]Cu-PTSM: 49°C, 2.5% v/v ethanol
# T1 sequence (P02768 25-609): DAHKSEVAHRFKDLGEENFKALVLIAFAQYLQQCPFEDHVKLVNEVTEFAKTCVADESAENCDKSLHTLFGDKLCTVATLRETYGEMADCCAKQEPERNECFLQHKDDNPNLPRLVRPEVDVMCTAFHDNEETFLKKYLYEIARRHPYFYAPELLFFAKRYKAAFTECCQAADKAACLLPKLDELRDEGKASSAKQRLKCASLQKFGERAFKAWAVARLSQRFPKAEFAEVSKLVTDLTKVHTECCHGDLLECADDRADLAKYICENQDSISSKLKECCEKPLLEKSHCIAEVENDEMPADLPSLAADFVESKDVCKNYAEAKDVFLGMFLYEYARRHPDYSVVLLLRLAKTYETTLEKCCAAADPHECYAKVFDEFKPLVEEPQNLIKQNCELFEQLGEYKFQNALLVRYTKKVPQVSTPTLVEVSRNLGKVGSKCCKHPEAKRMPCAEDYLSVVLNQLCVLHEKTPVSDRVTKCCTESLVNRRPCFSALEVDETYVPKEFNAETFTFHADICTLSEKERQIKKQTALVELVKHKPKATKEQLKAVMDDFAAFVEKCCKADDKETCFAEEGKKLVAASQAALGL
# In short: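 HSA (globulin-free, ≥99.5% fatty acid free) reconstituted in 0.9% saline at 0.66 mM. 100 µL of drug in saline (3.3–53 mM, pH 7) or saline alone (drug-free control) added to 1.0 mL, giving 40 mg/mL HSA at 0.5:1–8:1 drug:HSA. 2–8 µCi 64Cu tracer added and vortexed. Triplicate aliquots ultrafiltered (30,000 Da NMWL) within 5 min, 64Cu gamma-counted.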
# [2] = target: T1, human serum albumin (HSA); settings: cited from earlier work; for % bound to HSA: 40 mg/mL HSA solution
# [3] = target: T2, canine serum albumin (CSA) (Canis lupus familiaris, UniProt P49822); assay type: in vitro ADME; settings: for Unbound level: CSA solutions containing warfarin; for Free tracer: CSA solutions with added ibuprofen
# T2 sequence (P49822 25-608): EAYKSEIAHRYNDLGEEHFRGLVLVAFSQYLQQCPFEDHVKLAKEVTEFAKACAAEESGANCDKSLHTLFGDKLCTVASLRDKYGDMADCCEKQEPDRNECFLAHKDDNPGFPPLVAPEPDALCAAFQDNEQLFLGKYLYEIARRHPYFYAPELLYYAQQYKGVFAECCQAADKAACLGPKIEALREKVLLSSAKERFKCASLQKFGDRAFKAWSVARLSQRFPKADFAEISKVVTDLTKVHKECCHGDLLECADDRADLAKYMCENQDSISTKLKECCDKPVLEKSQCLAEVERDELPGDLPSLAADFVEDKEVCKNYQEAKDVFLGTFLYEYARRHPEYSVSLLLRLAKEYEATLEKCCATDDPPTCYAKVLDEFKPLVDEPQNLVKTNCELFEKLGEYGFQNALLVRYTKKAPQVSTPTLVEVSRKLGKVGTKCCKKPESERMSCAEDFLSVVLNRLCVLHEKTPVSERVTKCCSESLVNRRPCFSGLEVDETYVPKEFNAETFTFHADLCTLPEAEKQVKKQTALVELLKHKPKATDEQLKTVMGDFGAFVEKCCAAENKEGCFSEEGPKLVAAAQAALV
# rat serum [4] = assay type: in vitro ADME
# [5] = Ultrafiltration of [^64Cu]Cu-PTSM in protein-free saline
# In short: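 Membrane-integrity control without protein: 25 µL ethanol (2.5% v/v) added to 1.0 mL saline containing [64Cu]Cu-PTSM, compared with saline alone. Ultrafiltered through 30,000 Da NMWL membranes, n = 5 per group. % free tracer from 64Cu gamma counts of measured ultrafiltrate and starting-solution volumes.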
# rat serum [6] = target: rat serum (Rattus norvegicus, UniProt P02770); settings: RSA solution; cited from earlier work
# rat serum (Rattus norvegicus, UniProt P02770), sequence (P02770 25-608): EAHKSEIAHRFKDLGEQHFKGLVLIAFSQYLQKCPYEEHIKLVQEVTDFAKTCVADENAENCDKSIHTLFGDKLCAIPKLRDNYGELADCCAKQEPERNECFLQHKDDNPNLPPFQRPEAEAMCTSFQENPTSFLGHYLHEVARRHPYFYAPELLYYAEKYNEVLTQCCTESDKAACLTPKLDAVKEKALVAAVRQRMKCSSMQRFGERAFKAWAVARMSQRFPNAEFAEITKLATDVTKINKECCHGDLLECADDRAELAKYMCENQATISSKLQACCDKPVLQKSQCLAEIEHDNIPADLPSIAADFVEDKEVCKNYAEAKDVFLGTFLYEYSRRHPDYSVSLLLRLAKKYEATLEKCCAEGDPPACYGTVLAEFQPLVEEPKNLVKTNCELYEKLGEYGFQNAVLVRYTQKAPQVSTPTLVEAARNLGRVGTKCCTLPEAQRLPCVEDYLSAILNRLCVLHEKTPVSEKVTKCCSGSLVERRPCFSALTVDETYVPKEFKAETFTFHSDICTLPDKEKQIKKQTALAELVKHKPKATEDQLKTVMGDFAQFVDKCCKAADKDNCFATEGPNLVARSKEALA
# [7] = ref 37, 38; cited from earlier work
# [8] = target: T2, canine serum albumin (CSA); settings: no competing drug; cited from earlier work
# [9] = HSA solutions with even high concentrations of L-tryptophan
# [10] = drug-free HSA control (drug:HSA mole ratio 0), 40 mg/mL HSA
# [11] = ibuprofen:HSA mole ratio 0.5, 40 mg/mL HSA
# [12] = ibuprofen:HSA mole ratio 1, 40 mg/mL HSA
# [13] = ibuprofen:HSA mole ratio 2, 40 mg/mL HSA
# [14] = ibuprofen:HSA mole ratio 4, 40 mg/mL HSA
# [15] = ibuprofen:HSA mole ratio 8, 40 mg/mL HSA
# [16] = ibuprofen:HSA mole ratios up to 4:1
# [17] = warfarin:HSA mole ratio 0.5, 40 mg/mL HSA
# [18] = warfarin:HSA mole ratio 1, 40 mg/mL HSA
# [19] = warfarin:HSA mole ratio 2, 40 mg/mL HSA
# [20] = warfarin:HSA mole ratio 4, 40 mg/mL HSA
# [21] = warfarin:HSA mole ratio 8, 40 mg/mL HSA
compound,measurement,setting,value
CC(=O)CC(c1ccccc1)c1c(O)c2ccccc2oc1=O (stereo not shown) [Warfarin],affinity for HSA (Ka),HSA; ref 45,340000 M⁻¹
same,affinity for HSA (Ka),HSA; ref 47,340000 M⁻¹
same,affinity for HSA (Ka),HSA; reference not given,340000 M⁻¹
"CN=C([S-])N/N=C(C)/C(C)=N/NC([S-])=NC.[Cu+2] [[^64Cu]Cu-ATSM, diacetyl bis(N^4-methylthiosemicarbazonato)copper(II)]",increase in free radiopharmaceutical level,[1],300–500%
same,displacement from HSA,[1]; [9],not observed
same,% Free (corrected),[1]; [10],5.9 ± 0.4%
same,% Free (corrected),[1]; [11],7.1 ± 0.6%
same,% Free (corrected),[1]; [12],7.5 ± 0.8%
same,% Free (corrected),[1]; [13],8.2 ± 1.1%
same,% Free (corrected),[1]; [14],7.3 ± 0.8%
same,% Free (corrected),[1]; [15],10.5 ± 1.1%
same,displacement from HSA,[1]; [16],no displacement
same,% Free (corrected),[1]; [17],7.3 ± 0.2%
same,% Free (corrected),[1]; [18],9.4 ± 0.8%
same,% Free (corrected),[1]; [19],12.4 ± 0.9%
same,% Free (corrected),[1]; [20],14.5 ± 0.6%
same,% Free (corrected),[1]; [21],19.0 ± 1.7%
same,% bound to HSA,[2],approx. 95%
same,Unbound level,[3],37.0%
same,Free tracer,[3],43.8%
"CN=C([S-])N/N=C/C(C)=N/NC([S-])=NC.[Cu+2] [[^64Cu]Cu-PTSM, pyruvaldehyde bis(N^4-methylthiosemicarbazonato)copper(II)]",effect of fatty acid addition on HSA binding,"[1]; 1:1 fatty acid:HSA ratios (capric, myristic, palmitic, oleic)",little effect
same,level of free [^64Cu]Cu-PTSM relative to fatty acid-free,"[1]; 6:1 fatty acid:HSA mole ratios (capric, myristic, palmitic, oleic)",approximately doubled
same,increase in free radiopharmaceutical level,[1],300–500%
same,displacement from HSA,[1]; [9],not observed
same,% free,"[1]; HSA with highest concentration of tryptophan, 4.8 mM (1.0 mg/mL)",3.2 ± 0.1%
same,Unbound [^64Cu]Cu-PTSM,[1]; incubated at 49°C for 30 min,3.8 ± 0.2%
same,Unbound [^64Cu]Cu-PTSM,[1]; room temperature control solutions,4.2 ± 0.6%
same,% Free (corrected),"[1]; benzylpenicillin:HSA mole ratio 0.5, 40 mg/mL HSA",3.8 ± 0.1%
same,% Free (corrected),"[1]; benzylpenicillin:HSA mole ratio 1, 40 mg/mL HSA",3.5 ± 0.1%
same,% Free (corrected),"[1]; benzylpenicillin:HSA mole ratio 2, 40 mg/mL HSA",3.3 ± 0.2%
same,% Free (corrected),"[1]; benzylpenicillin:HSA mole ratio 4, 40 mg/mL HSA",3.4 ± 0.1%
same,% Free (corrected),"[1]; benzylpenicillin:HSA mole ratio 8, 40 mg/mL HSA",3.3 ± 0.1%
same,% Free [^64Cu]Cu-PTSM,"[1]; capric acid:HSA 1:1, 40 mg/mL HSA",7.5 ± 0.3 (4) %
same,% Free [^64Cu]Cu-PTSM,"[1]; capric acid:HSA 6:1, 40 mg/mL HSA",12.6 ± 3.5 (5) %
same,displacement from HSA,"[1]; cephmandole, drug:HSA mole ratios up to 4:1",not displaced
same,% Free (corrected),"[1]; cephmandole:HSA mole ratio 0.5, 40 mg/mL HSA",3.5 ± 0.1%
same,% Free (corrected),"[1]; cephmandole:HSA mole ratio 1, 40 mg/mL HSA",3.2 ± 0.2%
same,% Free (corrected),"[1]; cephmandole:HSA mole ratio 2, 40 mg/mL HSA",3.5 ± 0.1%
same,% Free (corrected),"[1]; cephmandole:HSA mole ratio 4, 40 mg/mL HSA",4.2 ± 0.2%
same,% Free (corrected),[1]; [10],4.0 ± 0.1% and 4.0% and 4.0 ± 0.4%
same,increase in free [^64Cu]Cu-PTSM in solution,[1]; furosemide:HSA 8:1 mole ratio vs drug-free,> 700%
same,% Free (corrected),"[1]; furosemide:HSA mole ratio 1, 40 mg/mL HSA",8.4 ± 0.2%
same,% Free (corrected),[1]; [11],3.4 ± 0.1%
same,% Free (corrected),[1]; [12],3.4 ± 0.3%
same,% Free (corrected),[1]; [13],3.2 ± 0.5%
same,% Free (corrected),[1]; [14],4.8 ± 0.2%
same,% Free (corrected),[1]; [15],10.1 ± 0.6%
same,displacement from HSA,[1]; [16],no displacement
same,% Free [^64Cu]Cu-PTSM,"[1]; myristic acid:HSA 1:1, 40 mg/mL HSA",6.8 ± 0.3 (4) %
same,% Free [^64Cu]Cu-PTSM,"[1]; myristic acid:HSA 6:1, 40 mg/mL HSA",14.6 ± 0.8 (5) %
same,% Free [^64Cu]Cu-PTSM,"[1]; oleic acid:HSA 1:1, 40 mg/mL HSA",6.0 ± 0.3 (4) %
same,% Free [^64Cu]Cu-PTSM,"[1]; oleic acid:HSA 6:1, 40 mg/mL HSA",12.7 ± 0.7 (4) %
same,% Free [^64Cu]Cu-PTSM,"[1]; palmitic acid:HSA 1:1, 40 mg/mL HSA",5.6 ± 0.2 (3) %
same,% Free [^64Cu]Cu-PTSM,"[1]; palmitic acid:HSA 6:1, 40 mg/mL HSA",9.6 ± 0.3 (4) %
same,% Free (corrected),"[1]; phenylbutazone:HSA mole ratio 1, 40 mg/mL HSA",7.1 ± 0.1%
same,% Free (corrected),"[1]; phenylbutazone:HSA mole ratio 8, 40 mg/mL HSA",28.7 ± 0.8%
same,% Free (corrected),[1]; [17],4.6 ± 0.1%
same,% Free (corrected),[1]; [18],5.8 ± 0.7%
same,% Free (corrected),[1]; [19],7.7 ± 0.8%
same,% Free (corrected),[1]; [20],14.8 ± 0.3%
same,% Free (corrected),[1]; [21],20.1 ± 1.5%
same,% Free [^64Cu]Cu-PTSM,rat serum [4]; drug:RSA mole ratio 0,14.7 ± 1.2%
same,% Free [^64Cu]Cu-PTSM,rat serum [4]; furosemide:RSA mole ratio 1,20.2 ± 0.7%
same,% Free [^64Cu]Cu-PTSM,rat serum [4]; furosemide:RSA mole ratio 8,28.6 ± 0.6%
same,% Free [^64Cu]Cu-PTSM,rat serum [4]; phenylbutazone:RSA mole ratio 1,18.6 ± 0.4%
same,% Free [^64Cu]Cu-PTSM,rat serum [4]; phenylbutazone:RSA mole ratio 8,20.6 ± 0.4%
same,% Free [^64Cu]Cu-PTSM,rat serum [4]; warfarin:RSA mole ratio 1,19.8 ± 0.5%
same,% Free [^64Cu]Cu-PTSM,rat serum [4]; warfarin:RSA mole ratio 8,24.1 ± 0.5%
same,Free tracer (% free),[5]; saline + 2.5% v/v ethanol,68.0 ± 2.3%
same,Free tracer (% free),[5]; saline control,67.2 ± 0.7%
same,% bound to HSA,[2],approx. 95%
same,% free,[2]; HSA solution,4.3 ± 0.2%
same,free fraction,"[3]; 40 mg/mL CSA, 8:1 mole ratio of warfarin (first value)",36.1 ± 2.8%
same,% free,rat serum [6],14.1 ± 0.3%
same,log P,[7],1.9
same,% free in canine serum albumin (CSA) solutions,[8],approximately 42%
C=CC1=C(C)/C(=C/c2[nH]c(Cc3[nH]c(/C=C4\NC(=O)C(C)=C4C=C)c(C)c3CCC(=O)O)c(CCC(=O)O)c2C)NC1=O [bilirubin],association with HSA (Ka),"HSA; site believed distinct from the IIA and IIIA drug sites, no reference given",9.5e+07 M⁻¹
ethylglyoxal bis(thiosemicarbazonato)copper(II) [[^64Cu]Cu-ETS],% Free (corrected),[1]; [10],40.6 ± 1.1%
same,% Free (corrected),[1]; [11],43.9 ± 2.2%
same,% Free (corrected),[1]; [12],42.1 ± 2.7%
same,% Free (corrected),[1]; [13],45.8 ± 2.6%
same,% Free (corrected),[1]; [14],43.6 ± 3.1%
same,% Free (corrected),[1]; [15],49.6 ± 1.2%
same,interaction with HSA on addition of site IIA or IIIA drugs,"[1]; warfarin, ibuprofen up to 8:1",unaffected
same,% Free (corrected),[1]; [17],42.8 ± 1.6%
same,% Free (corrected),[1]; [18],44.2 ± 1.2%
same,% Free (corrected),[1]; [19],45.2 ± 1.3%
same,% Free (corrected),[1]; [20],42.8 ± 3.4%
same,% Free (corrected),[1]; [21],44.7 ± 2.7%
same,Unbound level,[3],40.4%
same,Free tracer,[3],39.5%
